{"source": "ChEMBL document CHEMBL1240369", "about": "“Antiviral efficacy of the novel compound BIT225 against HIV-1 release from human macrophages” (Antimicrob Agents Chemother, 2010)", "key": {"[1]": {"test": "Selectivity index, ratio of TC50 for human MDM cells to EC50 for HIV1 MDR3761 infected in human MDM cells", "type": "toxicity, cell-based", "settings": "read-out: Selectivity Index"}, "MDM [2]": {"test_system": "MDM", "test": "Inhibition of Vpu ion channel in 0.01 MOI HIV1 Ba-L infected in 10 days differentiated human MDM cells assessed as number of gag copy", "type": "cell-based", "settings": "Human immunodeficiency virus 1", "procedure,_shortened": "(§1)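 MDM differentiated for 7, 10 or 14 days were infected with HIV-1 Ba-L across a range of MOIs, washed three times with PBS and cultured 7 days with 10 μM compound or equal-volume DMSO. On day 7 postinfection, supernatant RT activity was measured (and infectivity on TZM-bl cells). Cell lysates went to real-time PCR for LTR-gag DNA, normalised to albumin copies.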"}, "PBMC [3]": {"test_system": "PBMC", "test": "Inhibition of Vpu ion channel in 0.05 MOI HIV1 NL4-3 infected in human PBMC cells assessed as viral inhibition measured after 7 days by […]", "settings": "Human immunodeficiency virus 1"}, "[4]": {"test_system": "Human immunodeficiency virus 1", "test": "Antiviral activity against HIV1 Ba-L in 14 days differentiated human MDM assessed as decrease in intracellular viral protein at 10 uM after 7 days by Western blot analysis", "type": "functional, organism-based", "procedure,_shortened": "(§2)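 Day 14 MDM were chronically infected with HIV-1 Ba-L, then given 10 μM compound or DMSO and harvested on day 28. Lysates with equal total protein (checked by β-actin) were run on a 10% polyacrylamide gel and blotted to nitrocellulose. Blots were probed with HIV-1-seropositive human serum, then HRP anti-human IgG.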"}, "MDM [5]": {"test_system": "MDM", "test": "Inhibition of Vpu ion channel in 0.001 MOI HIV1 Ba-L infected in 10 days differentiated human MDM cells assessed as viral inhibition by TZM-bl infectivity assay", "type": "cell-based", "settings": "Human immunodeficiency virus 1", "procedure,_shortened": "as §1"}, "[6]": {"target": "Protease (Human immunodeficiency virus 1) (UniProt Q9YQ12)", "sequence (Q9YQ12 as listed by the source)": "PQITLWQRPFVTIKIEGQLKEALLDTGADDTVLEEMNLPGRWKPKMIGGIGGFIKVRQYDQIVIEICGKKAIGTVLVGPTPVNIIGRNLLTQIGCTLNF", "test": "Inhibition of HIV1 protease assessed as substrate cleavage at 100 uM by cell free assay", "procedure,_shortened": "(§3)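 Cell-free fluorometric protease assay: compound (1–100 μM) was premixed with 2 μM quenched HIV-1 protease substrate 1. Background fluorescence (ex 340/em 490 nm) was read every 5 s for 5 min. HIV-1 protease was then added at 1.5% and cleavage followed for a further 5 min. LPV and EFV served as controls.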"}, "[7]": {"test_system": "Human immunodeficiency virus 1", "test": "(§4) Inhibition of Vpu ion channel in HIV1 Ba-L in human MDM assessed as inhibition of vrius release", "procedure,_shortened": "(§5)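 Day 14 MDM were infected with HIV-1 Ba-L for 3 h, washed three times and cultured with compound from 10 to 0 μM (0 μM containing matched DMSO). Day 7 supernatants were assayed for RT activity and converted to percent of virus control. EC50 came from nonlinear regression; n = 6 experiments, each in triplicate.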"}, "[8]": {"test": "as §4", "parameters": "species or system Human immunodeficiency virus 1", "procedure,_shortened": "as §5"}, "MDM [9]": {"test_system": "MDM", "test": "Inhibition of Vpu ion channel in 0.05 MOI HIV1 Ba-L acutely infected in 14 days differentiated human MDM cells assessed as viral release after 7 days relative to control", "type": "cell-based", "settings": "Human immunodeficiency virus 1", "procedure,_shortened": "(§6)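 Day 14 MDM were acutely infected with HIV-1 Ba-L at MOI 0.05 for 3 h, washed three times with PBS, then cultured a further 7 days in DMEM10+ with 10 μM compound or equal DMSO. Virus release was measured as supernatant RT activity on day 21 of culture, relative to DMSO controls.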"}, "[10]": {"test": "Inhibition of Vpu ion channel in HIV1 92TH001 in human MDM assessed as inhibition of vrius release", "parameters": "species or system Human immunodeficiency virus 1"}, "MDM [11]": {"test_system": "MDM", "test": "Inhibition of Vpu ion channel activity in 0.05 MOI HIV1 Ba-L chronically infected in 7-14 days differentiated human MDM cells assessed as viral inhibition measured after 7 days", "type": "cell-based", "settings": "Human immunodeficiency virus 1", "procedure,_shortened": "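Day 14 MDM from 3 seronegative donors were infected with HIV-2, or with HIV-1 Ba-L as a positive control, at MOI 0.05 for 7 days. Cells were then washed free of extracellular virus and cultured ± 10 μM compound for a further 7 days. Day 28 supernatants were assayed for RT activity by chemiluminescent ELISA, with recombinant RT as the standard.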"}, "PM1": {"test_system": "PM1", "test": "Inhibition of Vpu ion channel in 0.05 MOI HIV1 NL4-3 infected in PM1 cells assessed as viral inhibition measured at 10 uM after 7 days by […]", "settings": "Human immunodeficiency virus 1"}, "[12]": {"test_system": "Human immunodeficiency virus 1", "test": "Antiviral activity against HIV1 Ba-L in 14 days differentiated human MDM assessed as decrease in intracellular p24 level at 10 uM after 7 days by Western blot analysis", "type": "functional, organism-based", "procedure,_shortened": "as §2"}, "[13]": {"test": "Selectivity index, ratio of TC50 for human MDM cells to EC50 for HIV1 G-92NG003-G3 infected in human MDM cells", "type": "toxicity, cell-based", "settings": "read-out: Selectivity Index"}, "[14]": {"target": "Protease (Human immunodeficiency virus 1) (UniProt Q9YQ12)", "test": "Inhibition of HIV1 protease assessed as substrate cleavage by cell free assay", "procedure,_shortened": "as §3"}, "[15]": {"test": "Selectivity index, ratio of TC50 for human MDM cells to EC50 for HIV1 1064.52 infected in human MDM cells", "type": "toxicity, cell-based", "settings": "read-out: Selectivity Index"}, "[16]": {"test_system": "Human immunodeficiency virus 2", "test": "Antiviral activity against 0.05 MOI HIV2 noncytopathic strain chronically infected in 7-14 days differentiated human MDM cells assessed as viral inhibition measured after 7 days", "type": "functional", "procedure,_shortened": "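Day 14 MDM from three seronegative donors were infected at MOI 0.05 for 7 days, then washed free of extracellular virus. Cultures then ran a further 7 days with or without 10 μM BIT225, from day 21. Day 28 supernatants were assayed by RT activity ELISA. Percent inhibition was taken versus untreated controls, as mean of three donors.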"}, "[17]": {"test": "Inhibition of Vpu ion channel in HIV1 1064.52 in human MDM assessed as inhibition of vrius release", "parameters": "species or system Human immunodeficiency virus 1"}, "[18]": {"test": "Selectivity index, ratio of TC50 for human MDM cells to EC50 for HIV1 92UG029 infected in human MDM cells", "type": "toxicity, cell-based", "settings": "read-out: Selectivity Index"}, "MDM [19]": {"test_system": "MDM", "test": "Inhibition of Vpu ion channel in 0.01 MOI HIV1 Ba-L infected in 10 days differentiated human MDM cells assessed as viral inhibition by TZM-bl infectivity assay", "type": "cell-based", "settings": "Human immunodeficiency virus 1", "procedure,_shortened": "as §1"}, "MDM [20]": {"test_system": "MDM", "test": "Inhibition of Vpu ion channel in 0.001 to 0.01 MOI HIV1 Ba-L infected in 10 days differentiated human MDM cells assessed as viral inhibition by RT assay", "type": "cell-based", "settings": "Human immunodeficiency virus 1", "procedure,_shortened": "as §1"}, "MDM [21]": {"test_system": "MDM", "test": "Inhibition of Vpu ion channel in 0.05 MOI HIV1 Ba-L acutely infected in 14 days differentiated human MDM cells assessed as reverse transcriptase activity after 21 days relative to control", "type": "cell-based", "settings": "Human immunodeficiency virus 1", "procedure,_shortened": "as §6"}, "[22]": {"test_system": "Human immunodeficiency virus 1", "test": "Antiviral activity against HIV1 Ba-L in human MDM assessed as inhibition integration of virus to host cell genome at 10 nM by RT assay", "type": "functional", "settings": "Human immunodeficiency virus 1, Ba-L"}, "MDM [23]": {"test_system": "MDM", "test": "Inhibition of Vpu ion channel in 0.05 MOI HIV1 Ba-L infected in 14 days differentiated human MDM cells assessed as number of gag copy", "type": "cell-based", "settings": "Human immunodeficiency virus 1", "procedure,_shortened": "as §1"}, "PBMC [24]": {"test_system": "PBMC", "test": "Inhibition of Vpu ion channel in 0.05 MOI HIV1 NL4-3 infected in human PBMC cells assessed as viral inhibition measured at 5 uM after 7 days by […]", "settings": "Human immunodeficiency virus 1"}}, "note": "Active and inactive are the calls of the source. No cut-off for these calls is given here.", "data": [{"compound": "Cn1cc(-c2cccc3cc(C(=O)NC(=N)N)ccc23)cn1", "values": [{"measurement": "selectivity ratio", "setting": "[1]", "result": 39.3}, {"measurement": "Activity", "setting": "MDM [2]", "result": 1380}, {"measurement": "inhibition", "setting": "PBMC [3]", "result": 95.8, "unit": "%"}, {"measurement": "Activity", "setting": "[4]", "result": "inactive"}, {"measurement": "inhibition", "setting": "MDM [5]", "result": 98.1, "unit": "%"}, {"measurement": "Activity", "setting": "[6]", "result": "inactive"}, {"measurement": "Activity", "setting": "[7]", "result": "Dose-dependent effect"}, {"measurement": "EC50", "setting": "[8]", "result": 2250, "unit": "nM"}, {"measurement": "inhibition", "setting": "MDM [9]", "result": 38, "unit": "%"}, {"measurement": "EC50", "setting": "[10]", "result": 1500, "unit": "nM"}, {"measurement": "inhibition", "setting": "MDM [11]", "result": 66.6, "unit": "%"}, {"measurement": "inhibition", "setting": "PM1", "result": 21, "unit": "%"}, {"measurement": "Activity", "setting": "[12]", "result": "Active"}, {"measurement": "selectivity ratio", "setting": "[13]", "result": 131}, {"measurement": "Activity", "setting": "[14]", "result": "inactive"}, {"measurement": "selectivity ratio", "setting": "[15]", "result": 61.9}, {"measurement": "inhibition (INH)", "setting": "[16]", "result": 13.4, "unit": "%"}, {"measurement": "EC50", "setting": "[17]", "result": 2700, "unit": "nM"}, {"measurement": "selectivity ratio", "setting": "[18]", "result": 14}, {"measurement": "inhibition", "setting": "MDM [19]", "result": 90.4, "unit": "%"}, {"measurement": "inhibition", "setting": "MDM [20]", "result": 82, "unit": "%"}, {"measurement": "Activity", "setting": "MDM [21]", "result": "< 6", "unit": "U/ml"}, {"measurement": "inhibition at 0.01 µM", "setting": "[22]", "result": 99, "unit": "%"}, {"measurement": "Activity", "setting": "MDM [23]", "result": "Active"}, {"measurement": "inhibition", "setting": "PBMC [24]", "result": 25.7, "unit": "%"}]}]}
